# According to the EternaBench riboswitch data:
# Tested on: MS2 coat protein
# Test: apparent Kd, MS2 coat protein; higher = weaker binding; RNA-MaP array; FMN 200 µM where present
# Outline: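 On Illumina sequencing-chip clusters, designs were transcribed by stalled E. coli RNA polymerase and titrated with SNAP-549-labelled MS2 coat protein (0.7 or 1.5 nM, doubling to 3 µM), without and then with constant ligand, in 100 mM Tris-HCl pH 7.5, 80 mM KCl, 4 mM MgCl2, BSA, DTT, yeast tRNA and Tween-20. Apparent Kd is the median of filtered per-cluster curve fits to green signal normalised to red-channel RNA signal and control-cluster median Fmax.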
# [1] = designed as: ON switch for flavin mononucleotide, no ligand
# [2] = ligand present: flavin mononucleotide, designed as: ON switch for flavin mononucleotide
# [3] = designed as: OFF switch for flavin mononucleotide, no ligand
# [4] = ligand present: flavin mononucleotide, designed as: OFF switch for flavin mononucleotide
Sequence,apparent Kd [1] [µM],apparent Kd [2] [µM],apparent Kd [3] [µM],apparent Kd [4] [µM]
CGCACUAUACAUGAGGAUCACCCAUGUUAAUAUGAGAUAGUCAGAAGGCAUUGUAUGAGAAAUUAUGAGGAUAUGAAUAGUGCG,0.106,0.0328,,
UUAUAUAGGUAGGAUAUCGAUAUUAAUUAUUAUCGAGAAGGGUCUACAUGAGGAUCACCCAUGUUAGCAUGUAU,,,0.0289,0.0329
CAGAUCGGCUAGGAUAUCCAUGGUAUGUUACGAGGAGAAGGAGUCACAUGAGGAUCACCCAUGUCUCAUACUGA,,,0.0247,0.0318
UGCUAGAACCUAGGAUAUCCUGGGUUGGUGGUGCUUGAUGACCGGACAUGAGGAUCACCCAUGUAGGAGAAGGAGGUUGUUAAG,,,0.0606,0.112
GGUGCUGUGUAGAAGGCAGAUCUGAUUCAGAUCUGAGGAUAUACAUGAGGAUCACCCAUGUUAAGCACCAGCACGAGAGUGCAA,,,0.0058,0.00854
GAUUAACAUGAGGAUCACCCAUGUGAGGAUAUGGACUGGCUCACUUUCCGAUUCGAGUCUAGAAGGCGCAUCUU,,,0.0328,0.0352
AACAUACUGUACAUGAGGAUCACCCAUGUUCGGGCACUGUACAGAAGGCACGGGCAAAUGCGAGGUGAGGAUAUGUAGUUAGUG,0.122,0.0498,,
GCGUCAGAAUUAAUUGUGACAAGCAGAAGGCUAUAUCUUAUGUUAGACAUGAGGAUCACCCAUGUAGAGGAUAUGCAGUUACAC,,,0.00787,0.0142
GUGUACAGAGGAUAUACUGGAGCAUGGAAACAUGCAACCUCACAUGAGGAUCACCCAUGUAGAAGGCUGUACAC,,,0.334,0.0283
UUGGACGUCGUAGGAUAUGUAGGAUAUUCCUACAUGAGGAUCACCCAUGUUGACAUGGAAGAAUGACAGAAGGACGAUGUCCAU,0.712,0.0118,,
GGUACUCAAAGAGUACCAAUACGAACAUGAGGAUCACCCAUGUAGGAUAUGCUACUCAAAGAGUAGCAGAAGGACAUGUGUCUA,,,0.0296,0.16
ACCAUUUACUAAUCGUCUAUACAUGAGGAUCACCCAUGUUAUGAGGAUAUCGUCGUGAAACACGACGAGAAGGCAUAGCAUUCG,,,0.0322,0.132
UUAAAUCAUGUAGGAUAUGCAUGGCGAAGCUACGCAGAAGGACAUGAGGAUCACCCAUGUUAUAGCUACUGAGUUCAGUGGCAA,,,0.107,0.231
GCGCUGCGAGGAUAUACAUGAGGAUCACCCAUGUGUCGGCAGCCAUGCUAGUACAAAUGUAGAAGGCGCGUAAA,,,0.0168,0.0178
CGGUACUAGGGAGGAUAUGGGAAGAUACAUGAGGAUCACCCAUGUUUAAGAAUGCCGAGAGGCAACUAGAAGGCCCUAGUACCU,0.353,0.0207,,
AUUUUAAAGGGAGGAUAUACAUGAGGAUCACCCAUGUAAACGUGAGGAUCACCCAUGUAAACAAUGUAGAAGGCCUAUAUCUAU,,,0.086,0.0741
AUGCUUCACACAGGAUAUACAUGAGGAUCACCCAUGUGUCCAAAGUAGCCGACACGAGCUACGUCGUAGAAGGGUGUGAAGCAU,,,0.0188,0.0873
AAUUAUUAUUGAGGAUAUCGUAUUGAAACAAUAUGAGAAGGCGGGAUAAACAUGAGGAUCACCCAUGUGAGCCUGAUGCUUGUG,,,0.0163,0.0156
CCGUGAAGGACAGGAUAUGGACAUGAGGAUCACCCAUGUACAUGGGAAUAUAUACUGAAUUUAUACUAGAAGGGUUACAUAAAU,,,0.0218,0.0194
UUUAGUUCAGGAUAUGUAGAUUUUAACAUGAGGAUCACCCAUGUAGAUCCUGAAUUAACUACAGAAGGGAACAUUU,,,0.0198,0.0886
CCGGAUAUGCAGGAUAUCGUAACGGAAACGUUACGAGAAGGGUAUACAUGAGGAUCACCCAUGUGUCCUACCGG,,,0.0281,0.0323
GUCAGCUCGUGAGGAUAUACAACAGUGCUUCGGCAGUGUAUUAAGAUCACAUGAGGAUCACCCAUGUAGAAGGCACGAGCUGAU,,,0.0131,0.207
GCCAUCGCAUGAGGAUAUGCUCCCGUUUCGGGAGCAGAAGGCAUGUAAUAAGACAUGAGGAUCACCCAUGUAGUUAAGAUGGCA,0.00736,0.00532,,
